Experimental data from ChEMBL document CHEMBL1629654, “Breakthrough Aspergillus fumigatus and Candida albicans double infection during caspofungin treatment: laboratory characteristics and implication for susceptibility testing” (2009).
Values after ≈ are worked out from the molar mass of the structure shown. Active and inactive are the calls of the source. The rule behind the calls is not given here.

How the values were obtained:
Candida albicans [1] = test: Antimicrobial activity against Candida albicans isolate R at 1 ug/ml grown on RPMI 1640 medium after 24 hrs by disk diffusion method; format: functional
Procedure, shortened: (§1)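 Disk diffusion on 90-mm RPMI 1640 with 2% glucose agar or on Mueller-Hinton agar. Plates were swabbed in three directions with a yeast suspension of 1–5 × 10^6 cells/ml. Paper disks (6 mm) held 1, 5 or 25 µg drug. Zone diameters were read at 24 and 48 h; values are means of two experiments.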

Candida tropicalis [2] = test: Antimicrobial activity against Candida tropicalis after 48 hrs by 80% endpoint M27-A2 method; format: functional
Candida albicans [3] = test: Antimicrobial activity against Candida albicans isolate R after 24 hrs by microdilution method; format: functional
Procedure, shortened: (§2)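 Broth microdilution in microtiter plates, read spectrophotometrically at 490 nm. MIC taken as the lowest drug dilution giving 50% growth inhibition. C. krusei […] run as control in each run. Read at 24 h and 48 h; trailing growth noted at 48 h.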

Candida albicans [4] = test: Antimicrobial activity against Candida albicans isolate R at 25 ug/ml grown on RPMI 1640 medium after 24 hrs by disk diffusion method; format: functional; procedure, shortened: as §1
Candida albicans [5] = test: Antimicrobial activity against Candida albicans after 48 hrs by Etest; format: functional
Pichia kudriavzevii [6] = test: Antimicrobial activity against Candida krusei after 48 hrs by 50% endpoint M27-A2 method; format: functional
Pichia kudriavzevii [7] = test: Antimicrobial activity against Candida krusei after 48 hrs by 80% endpoint M27-A2 method; format: functional
[8] = system: Meyerozyma guilliermondii; test: Antimicrobial activity against Candida guilliermondii after 48 hrs by Etest; format: functional
Candida albicans [9] = test: Antimicrobial activity against Candida albicans obtained from urine of patient 21 days after admission by EUCAST microdilution method; format: functional; conditions: 504 h
Procedure, shortened: (§3)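 EUCAST broth microdilution, plates read spectrophotometrically at 490 nm. MIC is the lowest dilution giving 50% growth inhibition. C. krusei […] control included in each run.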

Candida albicans [10] = test: Antimicrobial activity against Candida albicans isolate R at 25 ug/ml grown on Muller-Hinton agar medium after 24 hrs by disk diffusion method; format: functional; procedure, shortened: as §1
Candida albicans [11] = test: Antimicrobial activity against Candida albicans after 48 hrs by broth microdilution method; format: functional
Candida albicans [12] = test: Antimicrobial activity against Candida albicans after 48 hrs by 50% endpoint M27-A2 method; format: functional
Candida albicans [13] = test: Antimicrobial activity against Candida albicans obtained from tracheal suction of patient 5 days after admission by EUCAST microdilution method; format: functional; conditions: Trachea, 120 h; procedure, shortened: as §3
Candida albicans [14] = test: Antimicrobial activity against Candida albicans isolate R at 5 ug/ml grown on RPMI 1640 medium after 48 hrs by disk diffusion method; format: functional; procedure, shortened: as §1
Candida albicans [15] = test: Antimicrobial activity against Candida albicans isolate S at 5 ug/ml grown on Muller-Hinton agar medium after 48 hrs by disk diffusion method; format: functional; procedure, shortened: as §1
Candida tropicalis [16] = test: Antimicrobial activity against Candida tropicalis after 48 hrs by broth microdilution method; format: functional
Clavispora lusitaniae [17] = test: Antimicrobial activity against Candida lusitaniae after 48 hrs by 80% endpoint M27-A method
Kluyveromyces marxianus = test: Antimicrobial activity against Candida kefyr after 48 hrs by 50% endpoint M27-A2 method; format: functional
Candida albicans [18] = test: Antimicrobial activity against Candida albicans isolate R at 5 ug/ml grown on Muller-Hinton agar medium after 24 hrs by disk diffusion method; format: functional; procedure, shortened: as §1
Candida albicans [19] = test: Antimicrobial activity against Candida albicans isolate S at 5 ug/ml grown on RPMI 1640 medium after 24 hrs by disk diffusion method; format: functional; procedure, shortened: as §1
[20] = system: Meyerozyma guilliermondii; test: Antimicrobial activity against Candida guilliermondii after 48 hrs by M27-A method
[21] = system: Meyerozyma guilliermondii; test: Antimicrobial activity against Candida guilliermondii after 48 hrs by NCCLS microdilution method; format: functional
Nakaseomyces glabratus [22] = test: Antimicrobial activity against Candida glabrata after 48 hrs by 80% endpoint M27-A2 method; format: functional
Candida albicans [23] = test: Antimicrobial activity against Candida albicans isolate C after 48 hrs by EUCAST microdilution method; format: functional; procedure, shortened: as §3
Nakaseomyces glabratus [24] = test: Antimicrobial activity against Candida glabrata after 48 hrs
Candida albicans [25] = test: Antimicrobial activity against Candida albicans obtained from tracheal suction of patient 24 days after admission by EUCAST microdilution method; format: functional; conditions: Trachea, 576 h; procedure, shortened: as §3
Candida parapsilosis = test: Antimicrobial activity against Candida parapsilosis after 48 hrs by 80% endpoint M27-A method; conditions: Lodderomyces parapsilosis
Nakaseomyces glabratus [26] = test: Antimicrobial activity against Candida glabrata after 48 hrs by broth microdilution method; format: functional
Clavispora lusitaniae [27] = test: Antimicrobial activity against Candida lusitaniae after 48 hrs
Candida albicans [28] = test: Antimicrobial activity against Candida albicans isolate R after 48 hrs by microdilution method; format: functional; procedure, shortened: as §2
[29] = system: Meyerozyma guilliermondii; test: Antimicrobial activity against Candida guilliermondii after 48 hrs by 80% endpoint M27-A method
Candida albicans [30] = test: Antimicrobial activity against Candida albicans obtained from wound of patient 20 days after admission by EUCAST microdilution method; format: functional; conditions: 480 h; procedure, shortened: as §3
Candida tropicalis [31] = test: Antimicrobial activity against Candida tropicalis after 48 hrs by Etest; format: functional
[32] = system: Meyerozyma guilliermondii; test: Antimicrobial activity against Candida guilliermondii after 48 hrs by 50% endpoint M27-A2 method; format: functional
Candida tropicalis [33] = test: Antimicrobial activity against Candida tropicalis after 48 hrs by 50% endpoint M27-A2 method; format: functional
Candida albicans [34] = test: Antimicrobial activity against Candida albicans obtained from urine of patient 29 days after admission by EUCAST microdilution method; format: functional; conditions: 696 h; procedure, shortened: as §3
Candida albicans [35] = test: Antimicrobial activity against Candida albicans isolate R at 5 ug/ml grown on Muller-Hinton agar medium after 48 hrs by disk diffusion method; format: functional; procedure, shortened: as §1
Candida albicans [36] = test: Antimicrobial activity against Candida albicans isolate C after 48 hrs by Etest; format: functional
Procedure, shortened: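 Etest on RPMI 1640 agar with 2% glucose, run per the manufacturer's instructions. Index and control clinical blood isolates were tested in parallel.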

Candida albicans [37] = test: Antimicrobial activity against Candida albicans isolate R infected in NMRI mouse assessed as decrease in kidney bacterial burden at 6 mg/kg, ip measured on day 4; format: functional, organism-based; set-up: dose 6 mg/kg
Procedure, shortened: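 NMRI mice (26 to 30 g), seven per group, were infected intravenously on day 0 with 1×10^5 CFU. They received caspofungin ip on days 1 to 3 in 0.5 ml; saline-treated mice served as controls. On day 4 the kidneys were removed and homogenized, and 10-fold dilutions were spot plated. Results are log10 CFU/ml homogenate (detection limit 50 CFU/ml), compared by Mann-Whitney test.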

Debaryomyces hansenii = test: Antimicrobial activity against Candida famata after 24 hrs by M27-A3 method; format: functional
Candida albicans [38] = test: Antimicrobial activity against Candida albicans isolate R after 48 hrs by Etest; format: functional
Procedure, shortened: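 Etest on RPMI 1640 agar with 2% glucose, performed according to the manufacturer's recommendations.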

Candida albicans [39] = test: Antimicrobial activity against Candida albicans isolate C at 0.5 ug/ml after 48 hrs by agar dilution method; format: functional, organism-based
Procedure, shortened: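 Sabouraud agar wells contained caspofungin 0, 0.5, 1 or 2 µg/ml, or anidulafungin 0, 0.003, 0.125 or 0.5 µg/ml. Isolates were subcultured 2 days on CHROMagar. Suspensions of 1–5 × 10^6 CFU/ml in sterile water were diluted 1,500-fold, and 5 µl (about 3–15 cells) was spread per well. Growth was scored.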

CC[C@H](C)C[C@H](C)CCCCCCCCC(=O)N[C@H]1C[C@@H](O)[C@@H](NCCN)NC(=O)[C@@H]2[C@@H](O)CCN2C(=O)[C@H]([C@H](O)CCN)NC(=O)[C@H]([C@H](O)[C@@H](O)c2ccc(O)cc2)NC(=O)[C@@H]2C[C@@H](O)CN2C(=O)[C@H]([C@@H](C)O)NC1=O [CASPOFUNGIN]
inhibition zone (IZ) (Candida albicans [1]): 6.2 mm | MIC90 (Candida tropicalis [2]): 0.5 µg/mL (≈ 0.457 µM) | MIC (Candida albicans [3]): 1 µg/mL (≈ 0.915 µM) | inhibition zone (IZ) (Candida albicans [4]): 12.4 mm | MIC90 (Candida albicans [5]): 0.25 µg/mL (≈ 0.229 µM) | MIC90 (Pichia kudriavzevii [6]): 2 µg/mL (≈ 1.83 µM) | MIC90 (Pichia kudriavzevii [7]): 2 µg/mL (≈ 1.83 µM) | MIC90 [8]: > 8 µg/mL | MIC (Candida albicans [9]): 1 µg/mL (≈ 0.915 µM) | inhibition zone (IZ) (Candida albicans [10]): 13.4 mm | MIC90 (Candida albicans [11]): 0.25 µg/mL (≈ 0.229 µM) | MIC90 (Candida albicans [12]): 0.5 µg/mL (≈ 0.457 µM) | MIC (Candida albicans [13]): 0.25 µg/mL (≈ 0.229 µM) | inhibition zone (IZ) (Candida albicans [14]): 6.2 mm | inhibition zone (IZ) (Candida albicans [15]): 20.4 mm | MIC90 (Candida tropicalis [16]): 0.25 µg/mL (≈ 0.229 µM) | MIC90 (Clavispora lusitaniae [17]): 1 µg/mL (≈ 0.915 µM) | MIC90 (Kluyveromyces marxianus): 1 µg/mL (≈ 0.915 µM) | inhibition zone (IZ) (Candida albicans [18]): 8.8 mm | inhibition zone (IZ) (Candida albicans [19]): 20.6 mm | MIC90 [20]: > 8 µg/mL | MIC90 [21]: > 16 µg/mL | MIC90 (Nakaseomyces glabratus [22]): 1 µg/mL (≈ 0.915 µM) | MIC (Candida albicans [23]): ≤ 0.06 µg/mL | MIC90 (Nakaseomyces glabratus [24]): 0.25 µg/mL (≈ 0.229 µM) | MIC (Candida albicans [25]): 0.25 µg/mL (≈ 0.229 µM) | MIC90 (Candida parapsilosis): 2 µg/mL (≈ 1.83 µM) | MIC90 (Nakaseomyces glabratus [26]): 0.5 µg/mL (≈ 0.457 µM) | MIC90 (Clavispora lusitaniae [27]): 1 µg/mL (≈ 0.915 µM) | MIC (Candida albicans [28]): 1 µg/mL (≈ 0.915 µM) | MIC90 [29]: 1 µg/mL (≈ 0.915 µM) | MIC (Candida albicans [30]): 0.5 µg/mL (≈ 0.457 µM) | MIC90 (Candida tropicalis [31]): 0.5 µg/mL (≈ 0.457 µM) | MIC90 [32]: 1 µg/mL (≈ 0.915 µM) | MIC90 (Candida tropicalis [33]): 1 µg/mL (≈ 0.915 µM) | MIC (Candida albicans [34]): 0.25 µg/mL (≈ 0.229 µM) | inhibition zone (IZ) (Candida albicans [35]): 8.8 mm | MIC (Candida albicans [36]): 0.06 µg/mL (≈ 0.0549 µM) | Activity (Candida albicans [37]): inactive | MIC90 (Debaryomyces hansenii): 1 µg/mL (≈ 0.915 µM) | MIC (Candida albicans [38]): > 32 µg/mL | growth inhibition (GI) (Candida albicans [39]): Active
